Results pooled from the literature.
Compare with care: the assays were run in different laboratories.
BRAF: Serine/threonine-protein kinase B-raf (BRAF, Homo sapiens, UniProt P15056)
BRAF V600E: Serine/threonine-protein kinase B-raf (BRAF, Homo sapiens, UniProt P15056, V600E)

| SMILES | target | observed | mode | technique | tested at | measurement | value |
| --- | --- | --- | --- | --- | --- | --- | --- |
| C[C@H]1CC[C@H](n2c3cnccc3c3cnc(Nc4ccc5c(n4)CCN(C(=O)CO)C5)nc32)CC1 | BRAF | cell-free assay |  | competition with immobilised ligand | 1 µM | remaining binding | 74% |
| CCCCC(=O)Nc1ccc(-c2ccc3ncn(CCC)c(=O)c3c2)cn1 | BRAF | binding |  | competition with immobilised ligand | 0.5 µM | remaining binding | 97% |
| CC#CC(=O)N1CCC[C@H]1c1nc(-c2ccc(C(=O)Nc3ccccn3)cc2)c2c(N)nccn12 | BRAF V600E | enzyme activity | inhibitor |  | 1 µM | inhibition | 44% |
| COc1ccc2[nH]c3c4[nH]c5ccc(OC)cc5c4c4c(c3c2c1)C(=O)NC4=O | BRAF V600E | binding |  |  | 1 µM | remaining binding | 89% |
| Cc1cc2c(C(N)=O)c(N)n(-c3c(C)ccc(O)c3C)c2nc1C | BRAF V600E | binding |  | competition with immobilised ligand | 1 µM | remaining binding | 0.75% |
| Cc1ccc(NC(=O)c2ccnc(C(F)(F)F)c2)cc1-c1cc(OCCO)nc(N2CCOCC2)c1 | BRAF V600E | binding |  |  | 1 µM | remaining binding | 0.35% |
| COc1ccc2oc(-c3ccc4nc(N)oc4c3)c/c(=N\c3ccccc3NC(=O)CCN)c2c1 | BRAF V600E | cell-free assay |  |  | 1 µM | remaining signal | 100% |
| C#Cc1cnc(Nc2ccnc(CO)c2)nc1Nc1ccccc1S(C)(=O)=NC#N (centres unmarked) | BRAF | cell-free assay |  |  | 1 µM | remaining signal | 92% |
| C=CC(=O)N1CCC[C@@H](n2nc(-c3ccc(Oc4ccccc4)cc3)c3c(N)ncnc32)C1 | BRAF | enzyme activity | inhibitor |  | 1 µM | inhibition | 51% |
| CN1CCN(C(=O)c2ccc(NC(=O)Nc3ccc(N(C)c4ccnc(Nc5ccc(CS(C)(=O)=O)cc5)n4)cc3)cc2)CC1 | BRAF | binding |  | competition with immobilised ligand | 1 µM | remaining binding | 89% |
| C=CC(=O)N1CCC([C@@H]2CCNc3c(C(N)=O)c(-c4ccc(Oc5ccccc5)cc4)nn32)CC1 | BRAF V600E | enzyme activity | inhibitor |  | 1 µM | inhibition | 0% |
| C1=C/COCc2cc(ccc2OCCN2CCCC2)Nc2nccc(n2)-c2cccc(c2)COC/1 | BRAF | binding |  |  | 0.1 µM | remaining binding | 94% |
| N#Cc1ccc(NC(=O)Nc2ccccc2)cc1 | BRAF | cell-free assay |  | competition with immobilised ligand | 25 µM | remaining binding | 100% |
| CO[C@@H]1[C@H](N(C)C(=O)c2ccccc2)C[C@H]2O[C@]1(C)n1c3ccccc3c3c4c(c5c6ccccc6n2c5c31)C(=O)NC4 | BRAF | enzyme activity | inhibitor |  | 1 µM | inhibition | 6% |
